Here are results for three compounds from ChEMBL document CHEMBL1154352, “Toll-like receptor 7 selective synthetic oligoribonucleotide agonists: synthesis and structure-activity relationship studies” (J Med Chem, 2009).

Experiment [1] concerns the target T1, Toll-like receptor 7 (Homo sapiens) (UniProt Q9NYK1).
T1 sequence (whole entry): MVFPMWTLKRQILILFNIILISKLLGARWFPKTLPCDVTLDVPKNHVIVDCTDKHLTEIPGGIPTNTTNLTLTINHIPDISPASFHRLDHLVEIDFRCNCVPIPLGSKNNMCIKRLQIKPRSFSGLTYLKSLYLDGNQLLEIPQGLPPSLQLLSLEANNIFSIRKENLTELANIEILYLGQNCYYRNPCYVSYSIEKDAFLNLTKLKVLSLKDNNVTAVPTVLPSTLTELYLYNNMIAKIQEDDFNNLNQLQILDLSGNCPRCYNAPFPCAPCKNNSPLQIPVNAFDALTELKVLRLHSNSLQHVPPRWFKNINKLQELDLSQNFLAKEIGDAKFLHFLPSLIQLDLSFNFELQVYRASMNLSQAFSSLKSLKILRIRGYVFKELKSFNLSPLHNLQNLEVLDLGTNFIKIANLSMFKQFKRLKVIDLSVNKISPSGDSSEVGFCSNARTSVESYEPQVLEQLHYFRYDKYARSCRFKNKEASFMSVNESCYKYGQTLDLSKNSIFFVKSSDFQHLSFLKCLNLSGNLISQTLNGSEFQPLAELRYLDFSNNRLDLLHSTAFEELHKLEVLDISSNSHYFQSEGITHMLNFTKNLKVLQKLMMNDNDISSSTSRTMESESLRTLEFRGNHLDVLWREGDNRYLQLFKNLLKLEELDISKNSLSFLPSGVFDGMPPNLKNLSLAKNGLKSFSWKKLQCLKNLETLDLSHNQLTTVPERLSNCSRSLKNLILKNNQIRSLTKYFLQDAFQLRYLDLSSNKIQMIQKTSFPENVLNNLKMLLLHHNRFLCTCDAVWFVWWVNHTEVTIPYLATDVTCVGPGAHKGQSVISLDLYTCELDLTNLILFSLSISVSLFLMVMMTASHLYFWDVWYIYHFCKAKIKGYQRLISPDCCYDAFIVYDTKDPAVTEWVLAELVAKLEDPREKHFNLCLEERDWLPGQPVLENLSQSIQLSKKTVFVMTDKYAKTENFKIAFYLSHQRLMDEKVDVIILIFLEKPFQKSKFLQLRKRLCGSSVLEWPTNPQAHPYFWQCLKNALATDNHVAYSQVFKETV
Nature of the experiment: Activation of human TLR7 expressed in HEK293XL assessed as fold induction of NF-kappaB activity at 50 ug/ml after 18 hrs by reporter gene assay relative to control. The gist of the method:
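HEK293 cells stably expressing human TLR7 or TLR8, transiently transfected with SEAP reporter plasmid; medium replaced, SIMRA compounds added, 18 h incubation. Supernatant SEAP measured by QuantiBlue; expressed as fold increase in NF-κB activity over PBS control. Tabulated data at 50 μg/mL, representative of three independent experiments.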

Another experiment is filed under the species Homo sapiens. As to the kind of experiment: Ratio of human TLR7 activity to human TLR8 activity. The gist of the method:
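TLR7/TLR8 ratio computed from fold NF-κB (SEAP reporter) activation in HEK293 cells stably expressing human TLR7 versus TLR8, compounds at 50 μg/mL, 18 h exposure; representative of three independent experiments.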

Turning to `Nc1ccn([C@@H]2O[C@H](COP(=O)(S)O[C@H]3[C@@H](O)[C@H](n4cnc5c(N)ncnc54)O[C@@H]3CO)[C@@H](OP(=O)(S)OC[C@H]3O[C@@H](n4ccc5c(=O)[nH]c(N)nc54)[C@H](O)[C@@H]3OP(=O)(S)OC[C@H]3O[C@@H](n4ccc(=O)[nH]c4=O)[C@H](O)[C@@H]3OP(=O)(S)OC[C@H]3O[C@@H](n4ccc5c(=O)[nH]c(N)nc54)[C@H](O)[C@@H]3OP(=O)(S)OC[C@H]3O[C@@H](n4cnc5c(N)nc(N)nc54)[C@H](O)[C@@H]3OP(=O)(S)OC[C@H]3O[C@@H](n4cnc5c(N)ncnc54)[C@H](O)[C@@H]3OP(=O)(S)OC[C@H]3O[C@@H](n4ccc5c(=O)[nH]c(N)nc54)[C@H](O)[C@@H]3OP(=O)(S)OC[C@H]3O[C@@H](n4ccc(N)nc4=O)[C@H](O)[C@@H]3OP(=O)(S)OC[C@H]3O[C@@H](n4ccc(=O)[nH]c4=O)[C@H](O)[C@@H]3OP(=O)(S)OC[C@H]3O[C@@H](n4ccc(=O)[nH]c4=O)[C@H](O)[C@@H]3OP(=O)(S)OCC(O)COP(=O)(S)O[C@H]3[C@@H](O)[C@H](n4ccc(=O)[nH]c4=O)O[C@@H]3COP(=O)(S)O[C@H]3[C@@H](O)[C@H](n4ccc(=O)[nH]c4=O)O[C@@H]3COP(=O)(S)O[C@H]3[C@@H](O)[C@H](n4ccc(N)nc4=O)O[C@@H]3COP(=O)(S)O[C@H]3[C@@H](O)[C@H](n4ccc5c(=O)[nH]c(N)nc54)O[C@@H]3COP(=O)(S)O[C@H]3[C@@H](O)[C@H](n4cnc5c(N)nc(N)nc54)O[C@@H]3COP(=O)(S)O[C@H]3[C@@H](O)[C@H](n4cnc5c(N)nc(N)nc54)O[C@@H]3COP(=O)(S)O[C@H]3[C@@H](O)[C@H](n4ccc5c(=O)[nH]c(N)nc54)O[C@@H]3COP(=O)(S)O[C@H]3[C@@H](O)[C@H](n4ccc(=O)[nH]c4=O)O[C@@H]3COP(=O)(S)O[C@H]3[C@@H](O)[C@H](n4ccc5c(=O)[nH]c(N)nc54)O[C@@H]3COP(=O)(S)O[C@H]3[C@@H](O)[C@H](n4ccc(N)nc4=O)O[C@@H]3COP(=O)(S)O[C@H]3[C@@H](O)[C@H](n4cnc5c(N)ncnc54)O[C@@H]3CO)[C@H]2O)c(=O)n1` (stereo partly specified), in experiment [1], the fold change (FC) turned out to be 26.8. Moreover, the Ratio in the experiment filed under Homo sapiens was 13.4.
The corresponding values for `Nc1ccn([C@@H]2O[C@H](COP(=O)(S)O[C@H]3[C@@H](O)[C@H](n4cnc5c(N)ncnc54)O[C@@H]3CO)[C@@H](OP(=O)(S)OC[C@H]3O[C@@H](n4ccc5c(=O)[nH]c(N)nc54)[C@H](O)[C@@H]3OP(=O)(S)OC[C@H]3O[C@@H](n4ccc(N)nc4=O)[C@H](O)[C@@H]3OP(=O)(S)OC[C@H]3O[C@@H](n4ccc(=O)[nH]c4=O)[C@H](O)[C@@H]3OP(=O)(S)OC[C@H]3O[C@@H](n4ccc5c(=O)[nH]c(N)nc54)[C@H](O)[C@@H]3OP(=O)(S)OC[C@H]3O[C@@H](n4cnc5c(N)ncnc54)[C@H](O)[C@@H]3OP(=O)(S)OC[C@H]3O[C@@H](n4ccc5c(=O)[nH]c(N)nc54)[C@H](O)[C@@H]3OP(=O)(S)OC[C@H]3O[C@@H](n4ccc(N)nc4=O)[C@H](O)[C@@H]3OP(=O)(S)OC[C@H]3O[C@@H](n4ccc(=O)[nH]c4=O)[C@H](O)[C@@H]3OP(=O)(S)OC[C@H]3O[C@@H](n4ccc(=O)[nH]c4=O)[C@H](O)[C@@H]3OP(=O)(S)OCC(O)COP(=O)(S)O[C@H]3[C@@H](O)[C@H](n4ccc(=O)[nH]c4=O)O[C@@H]3COP(=O)(S)O[C@H]3[C@@H](O)[C@H](n4ccc(=O)[nH]c4=O)O[C@@H]3COP(=O)(S)O[C@H]3[C@@H](O)[C@H](n4ccc(N)nc4=O)O[C@@H]3COP(=O)(S)O[C@H]3[C@@H](O)[C@H](n4ccc5c(=O)[nH]c(N)nc54)O[C@@H]3COP(=O)(S)O[C@H]3[C@@H](O)[C@H](n4cnc5c(N)nc(N)nc54)O[C@@H]3COP(=O)(S)O[C@H]3[C@@H](O)[C@H](n4ccc5c(=O)[nH]c(N)nc54)O[C@@H]3COP(=O)(S)O[C@H]3[C@@H](O)[C@H](n4ccc(=O)[nH]c4=O)O[C@@H]3COP(=O)(S)O[C@H]3[C@@H](O)[C@H](n4ccc(N)nc4=O)O[C@@H]3COP(=O)(S)O[C@H]3[C@@H](O)[C@H](n4ccc5c(=O)[nH]c(N)nc54)O[C@@H]3COP(=O)(S)O[C@H]3[C@@H](O)[C@H](n4ccc(N)nc4=O)O[C@@H]3COP(=O)(S)O[C@H]3[C@@H](O)[C@H](n4cnc5c(N)ncnc54)O[C@@H]3CO)[C@H]2O)c(=O)n1` (stereo partly specified) are 26.6 and 29.6.
The matching figures for `Nc1ccn([C@@H]2O[C@H](COP(=O)(S)O[C@H]3[C@@H](O)[C@H](n4cnc5c(N)ncnc54)O[C@@H]3COP(=O)(S)O[C@H]3[C@@H](O)[C@H](n4cnc5c(N)ncnc54)O[C@@H]3CO)[C@@H](OP(=O)(S)OC[C@H]3O[C@@H](n4ccc(=O)[nH]c4=O)[C@H](O)[C@@H]3OP(=O)(S)OC[C@H]3O[C@@H](n4ccc5c(=O)[nH]c(N)nc54)[C@H](O)[C@@H]3OP(=O)(S)OC[C@H]3O[C@@H](n4cnc5c(N)ncnc54)[C@H](O)[C@@H]3OP(=O)(S)OC[C@H]3O[C@@H](n4ccc(N)nc4=O)[C@H](O)[C@@H]3OP(=O)(S)OC[C@H]3O[C@@H](n4ccc5c(=O)[nH]c(N)nc54)[C@H](O)[C@@H]3OP(=O)(S)OC[C@H]3O[C@@H](n4ccc(N)nc4=O)[C@H](O)[C@@H]3OP(=O)(S)OC[C@H]3O[C@@H](n4ccc(=O)[nH]c4=O)[C@H](O)[C@@H]3OP(=O)(S)OC[C@H]3O[C@@H](n4ccc5c(=O)[nH]c(N)nc54)[C@H](O)[C@@H]3OP(=O)(S)OCC(O)COP(=O)(S)O[C@H]3[C@@H](O)[C@H](n4ccc5c(=O)[nH]c(N)nc54)O[C@@H]3COP(=O)(S)O[C@H]3[C@@H](O)[C@H](n4ccc(=O)[nH]c4=O)O[C@@H]3COP(=O)(S)O[C@H]3[C@@H](O)[C@H](n4ccc(N)nc4=O)O[C@@H]3COP(=O)(S)O[C@H]3[C@@H](O)[C@H](n4ccc5c(=O)[nH]c(N)nc54)O[C@@H]3COP(=O)(S)O[C@H]3[C@@H](O)[C@H](n4ccc(N)nc4=O)O[C@@H]3COP(=O)(S)O[C@H]3[C@@H](O)[C@H](n4cnc5c(N)ncnc54)O[C@@H]3COP(=O)(S)O[C@H]3[C@@H](O)[C@H](n4ccc5c(=O)[nH]c(N)nc54)O[C@@H]3COP(=O)(S)O[C@H]3[C@@H](O)[C@H](n4ccc(=O)[nH]c4=O)O[C@@H]3COP(=O)(S)O[C@H]3[C@@H](O)[C@H](n4ccc(N)nc4=O)O[C@@H]3COP(=O)(S)O[C@H]3[C@@H](O)[C@H](n4cnc5c(N)ncnc54)O[C@@H]3COP(=O)(S)O[C@H]3[C@@H](O)[C@H](n4cnc5c(N)ncnc54)O[C@@H]3CO)[C@H]2O)c(=O)n1` (stereo partly specified): 18.4 and 46.
